The target in assay [1] is DNA topoisomerase 2-alpha (Homo sapiens, UniProt P11388). Nature of the assay: Inhibition of human recombinant topoisomerase 2 by decatenation assay. In short, it runs like this: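 One unit of human recombinant topo II (the amount that fully decatenates 200 ng kDNA) with 200 ng kinetoplast DNA in 50 mM Tris-HCl pH 8, 120 mM KCl, 10 mM MgCl2, 0.5 mM ATP, 0.5 mM DTT, 30 µg/mL BSA. Drug stocks in DMSO. 10 min at 37 °C, stopped with sarkosyl loading dye. Decatenation read on 1% agarose gel in TBE.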
DNA topoisomerase 2-alpha, sequence (P11388 whole entry): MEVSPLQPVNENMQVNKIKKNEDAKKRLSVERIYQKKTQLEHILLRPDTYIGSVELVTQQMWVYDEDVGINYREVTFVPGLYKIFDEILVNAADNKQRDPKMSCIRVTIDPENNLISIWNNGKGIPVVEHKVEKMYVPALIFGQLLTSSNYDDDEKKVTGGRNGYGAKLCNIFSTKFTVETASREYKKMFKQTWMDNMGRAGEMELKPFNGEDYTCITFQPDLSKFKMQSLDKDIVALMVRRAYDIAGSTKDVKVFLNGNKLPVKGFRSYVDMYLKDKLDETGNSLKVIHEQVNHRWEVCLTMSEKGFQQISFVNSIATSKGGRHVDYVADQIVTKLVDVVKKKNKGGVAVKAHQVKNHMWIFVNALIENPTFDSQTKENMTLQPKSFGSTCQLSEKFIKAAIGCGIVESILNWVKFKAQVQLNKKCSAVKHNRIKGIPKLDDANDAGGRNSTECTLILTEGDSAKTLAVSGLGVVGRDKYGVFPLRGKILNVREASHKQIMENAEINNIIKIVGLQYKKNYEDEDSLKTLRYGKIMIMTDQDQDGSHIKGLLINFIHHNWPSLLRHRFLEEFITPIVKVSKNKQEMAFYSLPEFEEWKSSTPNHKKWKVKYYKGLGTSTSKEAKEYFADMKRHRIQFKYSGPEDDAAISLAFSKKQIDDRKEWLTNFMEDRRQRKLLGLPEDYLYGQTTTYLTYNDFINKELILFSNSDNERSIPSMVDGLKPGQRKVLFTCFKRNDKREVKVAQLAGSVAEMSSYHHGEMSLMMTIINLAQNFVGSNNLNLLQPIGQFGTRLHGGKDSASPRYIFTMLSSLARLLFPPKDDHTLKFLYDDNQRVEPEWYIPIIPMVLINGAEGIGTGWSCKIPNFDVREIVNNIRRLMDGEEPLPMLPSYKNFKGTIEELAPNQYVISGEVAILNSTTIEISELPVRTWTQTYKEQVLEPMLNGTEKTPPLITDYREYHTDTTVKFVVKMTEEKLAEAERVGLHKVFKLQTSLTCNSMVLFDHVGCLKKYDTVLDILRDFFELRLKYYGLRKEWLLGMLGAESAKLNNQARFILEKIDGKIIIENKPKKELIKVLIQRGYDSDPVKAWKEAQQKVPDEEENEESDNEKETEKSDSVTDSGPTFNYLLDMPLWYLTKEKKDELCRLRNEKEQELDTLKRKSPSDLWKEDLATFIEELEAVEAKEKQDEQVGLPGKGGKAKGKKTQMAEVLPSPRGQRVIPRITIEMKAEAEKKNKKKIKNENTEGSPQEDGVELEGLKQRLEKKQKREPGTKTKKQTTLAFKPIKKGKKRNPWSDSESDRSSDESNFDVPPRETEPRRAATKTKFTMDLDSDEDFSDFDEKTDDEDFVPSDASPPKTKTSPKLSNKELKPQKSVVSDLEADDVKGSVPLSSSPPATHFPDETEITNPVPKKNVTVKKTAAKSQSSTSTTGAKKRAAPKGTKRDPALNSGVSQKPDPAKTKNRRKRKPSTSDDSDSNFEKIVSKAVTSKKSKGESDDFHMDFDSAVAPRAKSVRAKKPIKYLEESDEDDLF

The next assay deals with SK-MEL-2. The assay can be described thus: Cytotoxicity against human SK-MEL-2 cells after 3 days by SRB assay. As to conditions: SK-MEL-2, 72 h. The format is functional, cell-based. For orientation: Sulforhodamine B stains cellular protein and so reports cell mass.
Another assay concerns HL-60. The assay can be described thus: Cytotoxicity against human HL60 cells after 3 days by SRB assay. The format is functional, cell-based. As to conditions: HL-60, 72 h.
The next assay deals with XF498. Nature of the assay: Cytotoxicity against human XF498 cells after 3 days by SRB assay. As to conditions: XF498, 72 h. The format is functional, cell-based.
Another assay concerns HT-1080. The assay can be described thus: Cytotoxicity against human HT1080 cells after 3 days by SRB assay. The format is functional, cell-based. Conditions: HT-1080, 72 h.
For the next assay, the system named is SNU-638. Nature of the assay: Cytotoxicity against human SNU638 cells after 3 days by SRB assay. The class given is functional, cell-based. Conditions: SNU-638, 72 h.
The next assay concerns A549. The assay can be described thus: Cytotoxicity against human A549 cells after 3 days by SRB assay. The format is functional, cell-based. As to conditions: A549, 72 h.
A further assay has as its system HCT-15. Nature of the assay: Cytotoxicity against human HCT15 cells after 3 days by SRB assay. The class given is functional, cell-based. As to conditions: HCT-15, 72 h.
A further assay deals with SK-OV-3. Nature of the assay: Cytotoxicity against human SKOV3 cells after 3 days by SRB assay. The format is functional, cell-based. As to conditions: SK-OV-3, 72 h.

A value given as a limit tells only on which side of the number the result lay.

One may read the IC50 as the concentration at which inhibition is half-maximal. For `O=C1c2cnncc2C(=O)c2[nH]nnc21`, the IC50 in [1] is 52.8 µM; with SK-MEL-2, more than 10 µM; in the assay with HL-60 it was more than 5 µM; in the assay with XF498, more than 10 µM; in the assay on HT-1080, more than 5 µM; in the assay with SNU-638 it was more than 5 µM. The IC50 in the assay with A549 was 9.02 µM; in the assay with HCT-15, more than 10 µM; in the assay with SK-OV-3, 7.64 µM.

On to `CC(C)Cn1nnc2c1C(=O)c1cnncc1C2=O`, for which the IC50 in [1] was 29.8 µM; with SK-MEL-2, 0.066 µM; in the assay with HL-60, 0.075 µM; with XF498, 0.14 µM; with HT-1080, 0.077 µM; in the assay on SNU-638, 0.069 µM. The values for the IC50 with A549, with HCT-15 and with SK-OV-3 were 0.11 µM, 0.11 µM and 0.19 µM, respectively.

Turning to `COc1cc([C@@H]2c3cc4c(cc3[C@@H](O[C@@H]3O[C@@H]5CO[C@@H](C)O[C@H]5[C@H](O)[C@H]3O)[C@H]3COC(=O)[C@H]23)OCO4)cc(OC)c1O` [ETOPOSIDE], the IC50 in the assay with SK-MEL-2 was found to be 5.72 µM; in the assay with HL-60 it was 0.37 µM; in the assay on XF498, 3.48 µM; with HT-1080, 0.25 µM; in the assay on SNU-638 it was 0.23 µM; with A549 it was 1.16 µM. The values for the IC50 in the assay on HCT-15 and in the assay with SK-OV-3 were 2.8 µM and 4.28 µM, respectively.

For the compound `CCCn1nnc2c1C(=O)c1cnncc1C2=O`, the IC50 in assay [1] came to 49 µM; in the assay with SK-MEL-2, 0.02 µM; in the assay on HL-60 it was 0.083 µM; in the assay on XF498 it was 0.085 µM; in the assay on HT-1080, 0.075 µM; with SNU-638 it was 0.212 µM. For the same compound, the IC50 was determined as 0.026 µM with A549, 0.176 µM in the assay on HCT-15 and 0.014 µM with SK-OV-3.

In the case of `CCCCn1nnc2c1C(=O)c1cnncc1C2=O`, the IC50 in assay [1] was 43.2 µM; with SK-MEL-2, 0.023 µM; in the assay on HL-60, 0.089 µM; with XF498, 0.181 µM; in the assay on HT-1080 it was 0.099 µM; in the assay on SNU-638 it was 0.155 µM. The 50% inhibitory concentration (IC50) in the assay on A549 turned out to be 0.081 µM; with HCT-15, 0.177 µM; with SK-OV-3, 0.021 µM.

In the case of `Cn1nnc2c1C(=O)c1cnncc1C2=O`, the IC50 in assay [1] turned out to be 39 µM; in the assay on SK-MEL-2, 0.008 µM; in the assay on HL-60 it was 0.082 µM; in the assay on XF498, 0.035 µM; in the assay with HT-1080, 0.073 µM; in the assay on SNU-638, 0.241 µM. The results for the IC50 in the assay with A549, with HCT-15 and with SK-OV-3 were 0.004 µM, 0.103 µM and 0.003 µM, respectively.

Take `CC(C)n1nnc2c1C(=O)c1cnncc1C2=O`: the IC50 in [1] is 33.3 µM; in the assay on SK-MEL-2, 0.016 µM; in the assay with HL-60 it was 0.05 µM; in the assay on XF498, 0.049 µM; in the assay with HT-1080, 0.114 µM; with SNU-638 it was 0.057 µM. Also, the IC50 was 0.032 µM in the assay with A549, 0.033 µM in the assay with HCT-15 and 0.049 µM in the assay with SK-OV-3.

As for `COc1ccc(Cn2nnc3c2C(=O)c2cnncc2C3=O)cc1`, the IC50 was 28.6 µM in assay [1]; 0.041 µM in the assay on SK-MEL-2; 0.13 µM with HL-60; 0.118 µM in the assay with XF498; 0.33 µM with HT-1080; 0.257 µM in the assay on SNU-638. Moreover, the IC50 is 0.054 µM with A549, 0.059 µM in the assay on HCT-15 and 0.012 µM in the assay with SK-OV-3.

`Cn1nc2c(n1)C(=O)c1cnncc1C2=O`: the IC50 in [1] turned out to be 55.6 µM; in the assay with SK-MEL-2, 0.002 µM; with HL-60 it was 0.124 µM; in the assay with XF498, 0.004 µM; in the assay with HT-1080, 0.0078 µM; with SNU-638 it was 0.054 µM. The IC50 was determined as 0.002 µM in the assay on A549, 0.02 µM in the assay on HCT-15 and 0.0004 µM in the assay on SK-OV-3.

With `CC(C)Cn1nc2c(n1)C(=O)c1cnncc1C2=O`, the IC50 turned out to be 19.4 µM in assay [1]; 0.015 µM in the assay on SK-MEL-2; 0.038 µM with HL-60; 0.019 µM with XF498; 0.085 µM in the assay with HT-1080; 0.014 µM in the assay on SNU-638. For the same compound, the IC50 in the assay on A549 worked out at 0.019 µM; in the assay with HCT-15 it was 0.029 µM; in the assay on SK-OV-3, 0.043 µM.

For the compound `CCn1nnc2c1C(=O)c1cnncc1C2=O`, the IC50 in [1] was 55.6 µM; in the assay with SK-MEL-2, 0.008 µM; in the assay on HL-60, 0.056 µM; with XF498, 0.034 µM; in the assay on HT-1080, 0.068 µM; in the assay on SNU-638, 0.126 µM. Moreover, the results for the IC50 in the assay with A549, in the assay with HCT-15 and with SK-OV-3 were 0.006 µM, 0.039 µM and 0.003 µM, respectively.

For the compound `COc1cccc2c1C(=O)c1c(O)c3c(c(O)c1C2=O)C[C@@](O)(C(=O)CO)C[C@@H]3O[C@H]1C[C@H](N)[C@H](O)[C@H](C)O1` [DOXORUBICIN], the IC50 with SK-MEL-2 came out at 0.019 µM; with HL-60, 0.044 µM; with XF498, 0.044 µM; with HT-1080 it was 0.022 µM; in the assay with SNU-638, 0.052 µM; in the assay with HCT-15, 0.251 µM. In the assay with SK-OV-3, half-maximal inhibition (IC50) required 0.041 µM.

As to `CC(C)n1nc2c(n1)C(=O)c1cnncc1C2=O`, the IC50 in assay [1] came out at 54.5 µM; with SK-MEL-2, 0.007 µM; in the assay on HL-60, 0.018 µM; in the assay with XF498, 0.014 µM; in the assay on HT-1080 it was 0.055 µM; in the assay with SNU-638, 0.011 µM. In addition, the IC50 in the assay on A549 is 0.009 µM; in the assay on HCT-15 it was 0.014 µM; in the assay on SK-OV-3, 0.031 µM.

On to `CCn1nc2c(n1)C(=O)c1cnncc1C2=O`, for which the IC50 was 61.5 µM in assay [1]; 0.004 µM in the assay on SK-MEL-2; 0.09 µM with HL-60; 0.017 µM in the assay on XF498; 0.204 µM in the assay with HT-1080; 0.046 µM with SNU-638. In addition, the values for the IC50 in the assay with A549, with HCT-15 and in the assay with SK-OV-3 were 0.018 µM, 0.018 µM and 0.003 µM, respectively.

On to `CCCCn1nc2c(n1)C(=O)c1cnncc1C2=O`, for which the IC50 worked out at 64.8 µM in assay [1]; 0.015 µM in the assay with SK-MEL-2; 0.151 µM with HL-60; 0.019 µM with XF498; 0.03 µM with HT-1080; 0.05 µM with SNU-638. In addition, the IC50 stood at 0.018 µM with A549, 0.018 µM in the assay on HCT-15 and 0.017 µM with SK-OV-3.

Turning to `CCCn1nc2c(n1)C(=O)c1cnncc1C2=O`, the IC50 stood at 44.4 µM in assay [1]; 0.009 µM with SK-MEL-2; 0.157 µM with HL-60; 0.018 µM with XF498; 0.033 µM in the assay with HT-1080; 0.043 µM with SNU-638. The IC50 with A549 stood at 0.019 µM; with HCT-15, 0.018 µM; in the assay with SK-OV-3, 0.009 µM.
